Test results published in ChEMBL document CHEMBL4706564 (Eur J Med Chem, 2020).

Assays:
[1] = (§1) Cytotoxicity against human HEK293T cells incubated for 48 hrs by MTT assay; type: cell-based, HEK-293T; details: HEK293T cells
Outline: (§2)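 HEK293T cells at 10⁵ cells/ml were added to two-fold compound dilutions in 10% DMEM and incubated 48 h at 37 °C, 5% CO2. MTT (5 mg/ml stock in PBS, 1/10 volume) was added for 2 h, and formazan was dissolved in DMSO before reading optical density. Each concentration was run in triplicate. CC50 was the concentration giving 50% cell death, or halving OD versus control.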

cells [2] = type: cell-based, Ebolavirus, HEK293T; details: Orthoebolavirus, Mayinga, HEK-293T
cells [3] = type: cell-based, HEK293T; details: Vesicular stomatitis virus, HEK-293T
in vitro = details: human, HEK293T cells
HEK-293T = assay: as §1; type: cell-based; details: hek-293t, 48 h; outline: as §2
Zaire ebolavirus = assay: Antiviral activity against Zaire ebolavirus infected in African green monkey Vero cells assessed as inhibition of viral infection by measuring […] incubated for 10 days by neutral red dye based colorimetric analysis; type: functional, organism-based; details: vero; read-out: IC50
[4] = Acute toxicity in ig dosed ICR mouse; type: organism-based; details: in vivo, po
Outline: (§3)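 Outbred ICR mice, randomised into groups of 2. Each group got a single oral gavage dose of 1.08, […], 0.27 or 0.14 g/kg, given as a suspension in 10% DMSO in water at 0.1 mL/10 g. Controls received solvent only. Survival was recorded over 7 days.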

Vero = assay: Cytotoxicity against African green monkey Vero cells assessed as reduction in cell survival incubated for 10 days by neutral red dye based colorimetric analysis; details: chlorocebus sabaeus, vero, 240 h; time 10 day
Outline: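 Confluent Vero monolayers received six concentrations from 3-fold serial dilutions in DMEM of DMSO-dissolved compound, plus medium without virus. After 10 days at 37 °C, 5% CO2, cells were stained with neutral red and read at 490 nm. CC50 came from a 4-parameter fit, with at least 3 analyses per compound.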

Marburgvirus = assay: Antiviral activity against MARV Popp infected in African green monkey Vero cells assessed as inhibition of viral infection by measuring reduction in virus-induced cytotoxicity incubated for 10 days by neutral red dye based colorimetric analysis; type: functional, organism-based; details: vero; read-out: IC50
[5] = Acute toxicity in ICR mouse assessed as animal death at 0.14 to 1.08 g/kg, ig and measured for 7 days; details: in vivo, po, 168 h, dose 0.14-1.08 g/Kg, time 7 day; outline: as §3
Ebolavirus = assay: Antiviral activity against eGFP-positive VSV-G pseudotyped EBOV infected in human U2OS cells assessed as reduction in virus entry cells pre-incubed with compound for 1 hr followed by viral infection and measured after 12 to 14 hrs by fluorescence microscopic analysis; type: functional, organism-based; details: Orthoebolavirus

Row | SMILES | CC50 at 48 h [1] [µM] | IC50 (cells [2]) [nM] | IC50 (cells [3]) [µM] | selectivity ratio (in vitro) | CC50 (HEK-293T) [µM] | IC50 (Zaire ebolavirus) [µM] | LD50 [4] [mg/kg] | CC50 (Vero) [µM] | IC50 (Marburgvirus) [µM] | Activity [5] | IC50 (Ebolavirus) [nM]
1 | CN(C)CC(=O)O[C@@H]1C[C@@H]2CC[C@@]1(C)C2(C)C | 389 | 251000 | 523 | 2 | – | – | – | – | – | – | –
2 | CCN1CCN(CCC(=O)N[C@@H]2C[C@H]3CC[C@]2(C)C3(C)C)CC1 | 565 | 600 | 565 | 908 | – | – | – | – | – | – | –
3 | CC1(C)[C@@H]2CC[C@@]1(C)[C@H](NC(=O)CCCN1CCOCC1)C2 | 172 | 9400 | 172 | 18 | – | – | – | – | – | – | –
4 | CC1(C)[C@@H]2CC[C@@]1(C)[C@H](NC(=O)CN1CCOCC1)C2 | 838 | 5700 | 838 | 147 | – | – | – | – | – | – | –
5 | CC1(C)[C@H]2CC[C@]1(C)[C@H](OC(=O)CCN1CCCCC1)C2.Cl | – | – | – | – | 87 | 9.1 | > 1000 | 279 | 18.1 | Non-Toxic | –
6 | CC1(C)[C@H]2CC[C@]1(C)[C@H](OC(=O)CCCN1CCN(CCN)CC1)C2 | 71.1 | 600 | 50.4 | 125 | – | – | – | – | – | – | –
7 | CC1(C)[C@H]2CC[C@]1(C)[C@H](OC(=O)CCCN1CCN(CCO)CC1)C2 | 224 | 300 | 192 | 658 | – | – | – | – | – | – | –
8 | CC1(C)[C@H]2CC[C@]1(C)[C@H](OC(=O)CCN1CCN(Cc3ccccc3)CC1)C2 | 39 | 300 | 27 | 150 | – | – | – | – | – | – | –
9 | CN1CCN(CCCC(=O)N[C@@H]2C[C@H]3CC[C@]2(C)C3(C)C)CC1 | 475 | 2500 | 475 | 191 | – | – | – | – | – | – | –
10 | CCN1CCN(CC(=O)N[C@@H]2C[C@H]3CC[C@]2(C)C3(C)C)CC1 | 660 | 8500 | 660 | 78 | – | – | – | – | – | – | –
11 | CCCNC(=O)[C@@H]1O[C@H]1C(=O)N[C@@H](Cc1ccc(C)cc1)C(=O)N[C@H](C(=O)N1CCN(Cc2ccccc2)CC1)c1ccccc1 | – | – | – | – | – | – | – | – | – | – | 70
12 | CCN(CC)CCCC(=O)O[C@@H]1C[C@@H]2CC[C@@]1(C)C2(C)C | 166 | 300 | 195 | 490 | – | – | – | – | – | – | –
13 | CN1CCN(CCC(=O)N[C@@H]2C[C@H]3CC[C@]2(C)C3(C)C)CC1 | 486 | 2600 | 486 | 187 | – | – | – | – | – | – | –
14 | CC1(C)[C@H]2CC[C@]1(C)[C@H](OC(=O)CN1CCN(CCN)CC1)C2 | 247 | 2200 | 24.1 | 114 | – | – | – | – | – | – | –
15 | CC1CCN(CCC(=O)O[C@@H]2C[C@@H]3CC[C@@]2(C)C3(C)C)CC1 | – | – | – | – | 69.8 | 64.7 | – | 144 | 5.7 | – | –
16 | CCN(CC)CC(=O)O[C@@H]1C[C@@H]2CC[C@@]1(C)C2(C)C | 344 | 5600 | 561 | 61 | – | – | – | – | – | – | –
17 | CC1(C)[C@H]2CC[C@]1(C)[C@H](OC(=O)CCN1CCN(CCO)CC1)C2 | 272 | 1800 | 259 | 153 | – | – | – | – | – | – | –
18 | CC1(C)[C@H]2CC[C@]1(C)[C@H](OC(=O)CCCN1CCN(Cc3ccccc3)CC1)C2 | 30.1 | 300 | 26 | 100 | – | – | – | – | – | – | –
